Converted amounts (≈) assume the structure as drawn.
What was measured:
Type in all cases: functional
Details in all cases: read-out: ED50 (the source's name)
A549 = assay: Cytotoxicity against human A549 cells
SK-OV-3 = assay: Cytotoxicity against human SK-OV-3 cells
SK-MEL-2 = assay: Cytotoxicity against human SK-MEL-2 cells
Procedure, shortened: (§1)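 Human tumour cell lines of stated origin: SK-MEL-2 from skin cancer, XF498 from CNS cancer, HCT 15 from colon cancer.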

XF498 = assay: Cytotoxicity against human XF498 cells; procedure, shortened: as §1
HCT-15 = assay: Cytotoxicity against human HCT15 cells; procedure, shortened: as §1

## COc1cccc2c1C(=O)c1c(O)c3c(c(O)c1C2=O)C[C@@](O)(C(=O)CO)C[C@@H]3O[C@H]1C[C@H](N)[C@H](O)[C@H](C)O1 [DOXORUBICIN]
A549
  EC50: 0.04 µg/mL (≈ 0.0736 µM)
SK-OV-3
  EC50: 0.13 µg/mL (≈ 0.239 µM)
SK-MEL-2
  EC50: 0.04 µg/mL (≈ 0.0736 µM)
XF498
  EC50: 0.06 µg/mL (≈ 0.11 µM)
HCT-15
  EC50: 0.06 µg/mL (≈ 0.11 µM)
